Assay results pooled from the literature.
Compare with care: the assays were run in different laboratories.
Target: SRSF protein kinase 1 (SRPK1, Homo sapiens, UniProt Q96SB4)

| Structure (SMILES) | effect on | mode | technique | tested at | endpoint | result |
| --- | --- | --- | --- | --- | --- | --- |
| Cc1sc(C(=O)NC2COC2)cc1-n1cc(NC(=O)Nc2c(F)cccc2Cl)cn1 | enzyme activity | inhibitor | – | 10 µM | remaining activity | 96.9% |
| CC(C)(C)c1nc2c(s1)c1nc(N)ncc1c1ccc(NS(=O)(=O)c3c(F)cccc3F)c(F)c12 | enzyme activity | inhibitor | radiometric | 1 µM | remaining activity | 99% |
| COc1cc2ncnc(Nc3ccc(Oc4ccccc4)cc3C)c2cc1OC | enzyme activity | inhibitor | – | 1 µM | inhibition | 0% |
| O=C(NCCCC1CCCCC1)c1ccc(CNC(=O)c2cnn(-c3ccccc3)c2C(F)(F)F)cc1 | cell-free assay | – | competition with immobilised ligand | 0.1 µM | remaining binding | 95% |
| N#CCCc1ccc2c(c1)-c1[nH]c3ccc([N+](=O)[O-])cc3c1CC(=O)N2 | cell-free assay | – | – | 0.5 µM | remaining signal | 107% |
| CNC(=O)c1cc(Oc2ccc(NC(=O)Nc3ccc(Cl)c(C(F)(F)F)c3)cc2)ccn1 | enzyme activity | inhibitor | – | 10 µM | inhibition | 6% |
| CC(C)c1ccc(NC(=O)c2cccs2)c(-c2nc3ccccc3[nH]c2=O)c1 | enzyme activity | inhibitor | – | 1 µM | activity vs control | 100% |
| Cc1ccc(NC(=O)c2ccc(C)c(C(F)(F)F)c2)cc1C#Cc1nn(C2CCC(O)CC2)c2ncnc(N)c12 (stereo not drawn) | cell-free assay | – | – | 10 µM | remaining signal | 106% |
| CCCS(=O)(=O)Nc1ccc(F)c(C(=O)c2c[nH]c3ncc(-c4ccc(Cl)cc4)cc23)c1F | enzyme activity | inhibitor | – | 1 µM | inhibition | < 10% |
| CCCOc1ccc(OC)c(F)c1C(=O)c1ccc(C(=O)N[C@@H]2CNC[C@H]2NC(=O)c2ccc3[nH]ncc3c2)cc1 | enzyme activity | inhibitor | – | 10 µM | remaining activity | 97% |
| c1ccc(CNc2nc(N3CCOc4ccccc43)nc3c2CCCC3)cc1 | target engagement in cells | inhibitor | chemoproteomics | 20 mM | inhibition | 4.3% |
| Cc1cc(NC(=O)c2cccc3cc(-c4cccc5[nH]nc(N)c45)ccc23)ccc1F | enzyme activity | inhibitor | – | 0.1 µM | activity vs control | 98% |
| CC(C)(O)[C@H]1CC[C@H](Nc2ccc3ncc(-c4cccc(C(F)(F)F)c4)n3n2)CC1 | enzyme activity | inhibitor | – | 1 µM | remaining activity | 100% |
| C[C@@H]1CN(c2cc(-c3nn(C)c4ccc(OC5(C)CC5)cc34)ncn2)C[C@H](C)O1 | cell-free assay | – | competition with immobilised ligand | 1 µM | remaining binding | 88% |
| Cc1ccc(C(=O)Nc2ccc(CN3CCN(C)CC3)c(C(F)(F)F)c2)cc1C#Cc1cnc2cccnn12 | enzyme activity | inhibitor | – | 23.5 nM | remaining activity | 98% |
| CCOc1cc(-c2nncn2C)ccc1Nc1ncc2cc(C)nc(NCC(C)(C)C)c2n1 | enzyme activity | inhibitor | FRET | 1 µM | inhibition | < 15% |
| Cc1ccc(Nc2nccc(N(C)c3ccc4c(C)n(C)nc4c3)n2)cc1S(N)(=O)=O | enzyme activity | inhibitor | – | 10 µM | inhibition | -3% |

| Structure (SMILES) | effect on | mode | technique | tested at | endpoint | result |
| --- | --- | --- | --- | --- | --- | --- |
| O=C(NCc1ncc(C(F)(F)F)cc1Cl)c1ccc2c(c1)C1(CCS(=O)(=O)CC1)[C@H](C1CC1)N2S(=O)(=O)c1ccc(F)cc1 | cell-free assay | – | competition with immobilised ligand | 1 µM | remaining binding | 72% |
| Cc1ccc(NC(=O)c2ccc(CN3CCN(C)CC3)cc2)cc1Nc1nc(-c2cccnc2)cs1 | cell-free assay | – | – | 0.5 µM | remaining signal | 98.9% |
| CN1CC(Oc2cnc(C#N)cc2-c2ccn3nc(NC(=O)C4CC4)cc3c2)C1 | enzyme activity | inhibitor | – | 1 µM | inhibition | -2% |
| O=C(N1CCS(=O)(=O)CC1)N1C[C@H](c2ccc(OC(F)(F)F)cc2)C[C@H](c2nc(C3CC3)no2)C1 | cell-free assay | – | competition with immobilised ligand | 1 µM | remaining binding | 100% |
| COc1cccc2c(NCc3ccccc3)nc(-n3c(N)nc4ccccc43)nc12 | target engagement in cells | inhibitor | chemoproteomics | 20 mM | inhibition | 5.7% |
| N#CC1(c2ccccn2)CCN(Cc2cc(C(=O)N3CCCC3)c(=O)n3ccccc23)CC1 | cell-free assay | – | competition with immobilised ligand | 1 µM | remaining binding | 85% |
| CCN(CC)CCNC(=O)c1c(C)[nH]c(/C=C2\C(=O)Nc3ccc(F)cc32)c1C | enzyme activity | inhibitor | – | 0.3 µM | inhibition | -17% |
| CN(c1ncccc1CNc1nc(Nc2ccc3c(c2)CC(=O)N3)ncc1C(F)(F)F)S(C)(=O)=O | enzyme activity | inhibitor | – | 1 µM | inhibition | 33.5% |
| COc1cc(Nc2cnc(C#N)c(O[C@H](C)CN(C)C)n2)ncc1-c1cnn(C)c1 | enzyme activity | inhibitor | radiometric | 1 µM | remaining activity | 89% |
| Nc1nc(Nc2ccccc2)sc1C(=O)c1c(F)cccc1F | enzyme activity | inhibitor | – | 10 µM | remaining activity | 6% |
| CS(=O)(=O)N1CCCC(NC(=O)[C@H](CCC2CCCCC2)NC(=O)c2ccc(CNC(=O)c3cnc4ccccn34)cc2)C1 (stereo partly drawn) | cell-free assay | – | competition with immobilised ligand | 0.1 µM | remaining binding | 74% |
| FC(F)(F)Oc1cccc(-c2cnc3ccc(-c4ccncc4)nn23)c1 | enzyme activity | inhibitor | radiometric | 1 µM | activity vs control | 95% |
| CO[C@H]1CC[C@H](CNc2ccc(S(=O)(=O)NC(=O)c3ccc(N4CCN(CC5=C(c6ccc(Cl)cc6)CC(C)(C)CC5)CC4)cc3Oc3cnc4[nH]ccc4c3)cc2[N+](=O)[O-])CC1 | cell-free assay | – | competition with immobilised ligand | 1 µM | remaining binding | 96% |
| Oc1cccc(-c2nc(N3CCOCC3)c3oc4ncccc4c3n2)c1 | enzyme activity | inhibitor | – | 10 µM | remaining activity | 116% |
| CC(=O)N1CCC(c2ccc(C(=O)NC(=N)N)cc2C(F)(F)F)CC1 | cell-free assay | – | competition with immobilised ligand | 1 µM | remaining binding | 86% |
| O=C1Nc2ccc(Cl)cc2C1=Cc1cc(Cl)c(O)c(Cl)c1 | cell-free assay | – | – | 0.5 µM | remaining signal | 106% |
